# Reference: paper PMC3010304 (Bioorganic & medicinal chemistry letters, 2010)
# Key:
# HIV-1IIIB = HIV-1IIIB infected C8166 cell lines; cited from earlier work
# [1] = system: A549 (human lung carcinoma); test: MTT cytotoxicity assay, A549; type: cell-based; details: 48 h
# [2] = system: MCF-7 (human breast cancer); test: MTT cytotoxicity assay, MCF-7; type: cell-based; details: 48 h
# HIV-1NL4-3 = HIV-1NL4-3 replication inhibition assay in MT-4 lymphocytes; type: cell-based; details: HIV-1NL4-3 infected MT-4 cells
# Outline: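 MT-4 cells infected with HIV-1 NL4-3 variants at a multiplicity of infection of 0.01, in a microtiter-plate replication screen.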
# [3] = target: T1, rabbit muscle glycogen phosphorylase a (RMGPa) (Oryctolagus cuniculus, UniProt P00489); test: Inhibition of rabbit muscle glycogen phosphorylase a; type: biochemical; details: for GP inhibitory potency relative to betulin (3): fold more potent than 3
# T1 sequence (P00489 1-843): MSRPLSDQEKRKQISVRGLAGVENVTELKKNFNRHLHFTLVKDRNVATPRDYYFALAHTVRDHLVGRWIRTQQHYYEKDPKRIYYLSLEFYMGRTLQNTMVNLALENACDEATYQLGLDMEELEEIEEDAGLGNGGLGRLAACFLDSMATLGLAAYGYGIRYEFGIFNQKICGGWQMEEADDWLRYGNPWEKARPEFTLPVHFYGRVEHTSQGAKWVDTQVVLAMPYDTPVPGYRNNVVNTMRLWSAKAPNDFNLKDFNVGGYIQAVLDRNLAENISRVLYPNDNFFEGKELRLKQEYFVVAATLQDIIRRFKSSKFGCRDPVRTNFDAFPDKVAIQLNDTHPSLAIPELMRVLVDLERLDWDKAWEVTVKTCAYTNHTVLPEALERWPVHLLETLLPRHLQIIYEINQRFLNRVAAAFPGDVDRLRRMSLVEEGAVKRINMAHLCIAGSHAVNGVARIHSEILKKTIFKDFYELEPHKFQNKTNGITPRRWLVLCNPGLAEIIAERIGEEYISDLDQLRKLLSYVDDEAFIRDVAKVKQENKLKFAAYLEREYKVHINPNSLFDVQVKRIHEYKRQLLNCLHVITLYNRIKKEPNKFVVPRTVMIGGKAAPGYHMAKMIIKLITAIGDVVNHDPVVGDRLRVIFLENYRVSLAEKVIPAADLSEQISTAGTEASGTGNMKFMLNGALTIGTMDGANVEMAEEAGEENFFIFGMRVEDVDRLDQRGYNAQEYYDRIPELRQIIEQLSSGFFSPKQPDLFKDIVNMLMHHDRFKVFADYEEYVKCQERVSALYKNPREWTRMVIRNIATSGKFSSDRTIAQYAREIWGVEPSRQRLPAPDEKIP
# [4] = system: PC3 (human prostate cancer); test: MTT cytotoxicity assay, PC3; type: cell-based; details: 48 h, means of three experiments, NA = no activity
structure (smiles),measurement,setting,value
"C=C(C)[C@@H]1CC[C@]2(C(=O)O)CC[C@]3(C)[C@H](CC[C@@H]4[C@@]5(C)[C@H](C(=O)O)[C@H](O)C(C)(C)[C@@H]5CC[C@]43C)[C@@H]12 [Compound 1, Epiceanothic acid]","EC50, anti-HIV-1 replication activity",HIV-1IIIB,< 0.064 µg/mL
same,decrease of cytotoxic activity against A549 compared with 12,[1],more than 20 fold
same,decrease of cytotoxic activity against MCF-7 compared with 12,[2],more than 20 fold
"C=C(C)[C@@H]1CC[C@]2(C(=O)O)CC[C@]3(C)[C@H](CC[C@@H]4[C@@]5(C)[C@@H](C(=O)O)[C@H](O)C(C)(C)[C@@H]5CC[C@]43C)[C@@H]12 [Compound 2a, ceanothic acid]",anti-HIV-1 activity (result in words),HIV-1NL4-3,no anti-HIV-1 activity
"C=C(C)[C@@H]1CC[C@]2(CO)CC[C@]3(C)[C@H](CC[C@@H]4[C@@]5(C)CC[C@H](O)C(C)(C)[C@@H]5CC[C@]43C)[C@@H]12 [Compound 3, betulin]",anti-HIV-1 activity (result in words),HIV-1NL4-3,did not exhibit significant antiviral activity
C=C(C)[C@@H]1CC[C@]2(COC(c3ccccc3)(c3ccccc3)c3ccccc3)CC[C@]3(C)[C@H](CC[C@@H]4[C@@](C)(CC(=O)O)[C@H](C(C)(C)C(=O)O)CC[C@]43C)[C@@H]12 [Compound 5],GP inhibitory potency relative to betulin (3),[3],~200 fold
same,GP inhibitory potency relative to compound 6,[3]; fold more potent than 6,14 fold
C=C(C)[C@@H]1CC[C@]2(COC(c3ccccc3)(c3ccccc3)c3ccccc3)CC[C@]3(C)[C@H](CC[C@@H]4[C@@](C)(CC(=O)OC)[C@H](C(C)(C)C(=O)OC)CC[C@]43C)[C@@H]12 [Compound 6],GP inhibitory potency relative to betulin (3),[3],14 fold
C=C(C)[C@@H]1CC[C@]2(COC(c3ccccc3)(c3ccccc3)c3ccccc3)CC[C@]3(C)[C@H](CC[C@@H]4[C@@]5(C)[C@H](C(=O)OC)[C@H](O)C(C)(C)[C@@H]5CC[C@]43C)[C@@H]12 [Compound 8],"IC50 ±SD, cytotoxic activity, PC3",[4],inactive
C=C(C)[C@@H]1CC[C@]2(COC(c3ccccc3)(c3ccccc3)c3ccccc3)CC[C@]3(C)[C@H](CC[C@@H]4[C@@]5(C)[C@H](C(=O)OC)[C@H](OC(C)=O)C(C)(C)[C@@H]5CC[C@]43C)[C@@H]12 [Compound 9],"IC50 ±SD, cytotoxic activity, PC3",[4],inactive
